For 16 compounds, zone of inhibition and inhibition of growth results are on record in ChEMBL document CHEMBL1155265, “Design, synthesis and in vitro antibacterial/antifungal evaluation of novel 1-ethyl-6-fluoro-1,4-dihydro-4-oxo-7(1-piperazinyl)quinoline-3-carboxylic acid derivatives” (2009).

What all share (format): functional
In assay [1] the test system is Xanthomonas oryzae. Kind of assay: Antibacterial activity against Xanthomonas oryzae at 50 mg/L after 24 hrs by agar well diffusion method. The conditions noted are these: read-out: DIZ. A general note: In agar diffusion tests the substance spreads into inoculated agar from a disc or well.
For assay [2], the system named is Xanthomonas axonopodis. The assay can be described thus: Antibacterial activity against Xanthomonas axonopodis at 50 mg/L after 24 hrs by agar well diffusion method. The conditions noted are these: read-out: DIZ. The essentials:
(§1)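 Bacteria plated as 0.8 mL of 24-h-old inoculum mixed into 60 mL sterile molten agar cooled to 45 °C, poured into three dishes. Wells bored with centres at least 24 mm apart. Test sample at 50 mg/L in DMSO added to wells. DMSO served as negative control and agricultural streptomycin sulfate as positive control. Read-out was inhibition zone diameter (mm).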

Assay [3] relates to Erwinia. Kind of assay: Antibacterial activity against Erwinia aroideae at 50 mg/L after 24 hrs by agar well diffusion method. As to conditions: read-out: DIZ. The method, boiled down: as §1
Assay [4] has as its system Bacillus subtilis. Kind of assay: Antibacterial activity against Bacillus subtilis at 50 mg/L after 24 hrs by agar well diffusion method. As to conditions: read-out: DIZ. The method, boiled down:
as §1

Assay [5] relates to Ralstonia solanacearum. The assay can be described thus: Antibacterial activity against Ralstonia solanacearum at 50 mg/L after 24 hrs by agar well diffusion method. As to conditions: read-out: DIZ.
Assay [6] deals with Rhizoctonia solani. Kind of assay: Antifungal activity against Rhizoctonia solani at 200 mg/L by plate growth rate method. As to conditions: read-out: GI. The essentials: (§2)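 Compound dissolved in DMSO and mixed into molten PDA at 45 °C at 200 mg/L, then plates allowed to set. A 5 mm mycelial agar disc was placed at the centre. Plates were incubated at 28 °C in the dark until the untreated control covered the plate. Colony diameters were measured and growth inhibition calculated by Abbott's formula. Each compound was tested three times.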

Assay [7] has as its system Fusarium graminearum. Kind of assay: Antifungal activity against Gibberella zeae at 200 mg/L by plate growth rate method. As to conditions: read-out: GI. The essentials:
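Plate growth rate method: compound dissolved in DMSO, mixed into sterile PDA at 45 °C to 200 mg/L, plates poured. A 5 mm mycelium agar disc placed centrally; incubated at 28 °C in the dark until the untreated control covered the plate. Colony diameters measured; growth inhibition computed by Abbott's formula. Each compound tested three times.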

The subject of assay [8] is Cytospora mali. The assay can be described thus: Antifungal activity against Valsa mali at 200 mg/L by plate growth rate method. The conditions noted are these: read-out: GI. The method, boiled down: as §2

Take `CCn1cc(C(=O)O)c(=O)c2cc(F)c(N3CCN(C(=O)COc4ccccc4OC)CC3)cc21`: the zone of inhibition at 50 µg/mL in assay [1] stood at 11.9 mm; in assay [2], 11 mm; in assay [3] it was 12.9 mm; in assay [4], 17.7 mm; in assay [5], 4.97 mm. In addition, the inhibition of growth at 200 µg/mL in assay [6] is 0%; in assay [7] it was 14%; in assay [8], 7%.

In the case of `CCn1cc(C(=O)O)c(=O)c2cc(F)c(N3CCN(C(=O)/C=C/c4ccccc4)CC3)cc21`, the zone of inhibition at 50 µg/mL came out at 11.7 mm in assay [1]; 12.1 mm in assay [2]; 10.8 mm in assay [3]; 15.2 mm in assay [4]; 4.64 mm in assay [5]. Moreover, the inhibition of growth at 200 µg/mL came to 29% in assay [6], 5% in assay [7] and 9% in assay [8].

On to `CCn1cc(C(=O)O)c(=O)c2cc(F)c(N3CCN(C(=O)c4ccc(Cl)cc4)CC3)cc21`, for which the zone of inhibition at 50 µg/mL came to 17.7 mm in assay [1]; 12.9 mm in assay [2]; 16.6 mm in assay [3]; 18.5 mm in assay [4]; 1.47 mm in assay [5]. For the same compound, the figures for the inhibition of growth at 200 µg/mL in assay [6], in assay [7] and in assay [8] were 21%, 27% and 16%, respectively.

As for `CCn1cc(C(=O)O)c(=O)c2cc(F)c(N3CCN(C(=O)c4cccnc4)CC3)cc21`, the zone of inhibition at 50 µg/mL in assay [1] is 7.94 mm; in assay [2] it was 6.58 mm; in assay [3] it was 9.19 mm; in assay [4], 8.74 mm; in assay [5], 1.06 mm. The inhibition of growth at 200 µg/mL in assay [6] is 12%; in assay [7] it was 11%; in assay [8] it was 17%.

Regarding `CCn1cc(C(=O)O)c(=O)c2cc(F)c(N3CCN(C(=O)COc4ccc(Br)cc4)CC3)cc21`, the zone of inhibition at 50 µg/mL in assay [1] is 8.02 mm; in assay [2] it was 10.7 mm; in assay [3], 8.94 mm; in assay [4] it was 12.7 mm; in assay [5] it was 7.47 mm. The inhibition of growth at 200 µg/mL in assay [6] is 49%; in assay [7], 6%; in assay [8], 9%.

Take `CCn1cc(C(=O)O)c(=O)c2cc(F)c(N3CCN(C(=O)COc4ccccc4)CC3)cc21`: the zone of inhibition at 50 µg/mL in assay [1] was 15.3 mm; in assay [2], 15 mm; in assay [3], 13.8 mm; in assay [4], 17.3 mm; in assay [5], 4.89 mm. For the same compound, the values for the inhibition of growth at 200 µg/mL in assay [6], in assay [7] and in assay [8] were 30%, 17% and 8%, respectively.

As to `CCn1cc(C(=O)O)c(=O)c2cc(F)c(N3CCN(C(=O)c4ccc(C)cc4)CC3)cc21`, the zone of inhibition at 50 µg/mL is 19.7 mm in assay [1]; 13 mm in assay [2]; 14.6 mm in assay [3]; 17.1 mm in assay [4]; 3.22 mm in assay [5]. Also, the inhibition of growth at 200 µg/mL turned out to be 36% in assay [6], 28% in assay [7] and 37% in assay [8].

For the compound `CCn1cc(C(=O)O)c(=O)c2cc(F)c(N3CCN(C(=O)c4ccc(Br)o4)CC3)cc21`, the zone of inhibition at 50 µg/mL was found to be 13 mm in assay [1]; 12.1 mm in assay [2]; 13.7 mm in assay [3]; 18.9 mm in assay [4]; 6.72 mm in assay [5]. Moreover, the values for the inhibition of growth at 200 µg/mL in assay [6], in assay [7] and in assay [8] were 47%, 26% and 27%, respectively.

Take `CCn1cc(C(=O)O)c(=O)c2cc(F)c(N3CCN(C(=O)c4ccco4)CC3)cc21`: the zone of inhibition at 50 µg/mL in assay [1] stood at 22.9 mm; in assay [2], 15.5 mm; in assay [3], 13.8 mm; in assay [4], 22.5 mm; in assay [5] it was 9.81 mm. Also, the inhibition of growth at 200 µg/mL came to 14% in assay [6], 7% in assay [7] and 8% in assay [8].

Turning to `CCn1cc(C(=O)O)c(=O)c2cc(F)c(N3CCN(C(=O)c4cc(C)oc4C)CC3)cc21`, the zone of inhibition at 50 µg/mL is 18.1 mm in assay [1]; 11.7 mm in assay [2]; 11.7 mm in assay [3]; 15.7 mm in assay [4]; 8.39 mm in assay [5]. The figures for the inhibition of growth at 200 µg/mL in assay [6], in assay [7] and in assay [8] were 16%, 25% and 29%, respectively.

In the case of `CCn1cc(C(=O)O)c(=O)c2cc(F)c(N3CCN(C(=O)c4ccccc4Br)CC3)cc21`, the zone of inhibition at 50 µg/mL stood at 16.5 mm in assay [1]; 14.6 mm in assay [2]; 16.2 mm in assay [3]; 20.1 mm in assay [4]; 8.14 mm in assay [5]. In addition, the inhibition of growth at 200 µg/mL turned out to be 15% in assay [6], 34% in assay [7] and 44% in assay [8].

For `CCn1cc(C(=O)O)c(=O)c2cc(F)c(N3CCN(C(=O)c4c(C)oc(C)c4C)CC3)cc21`, the zone of inhibition at 50 µg/mL amounted to 12.7 mm in assay [1]; 11.1 mm in assay [2]; 12.4 mm in assay [3]; 13.9 mm in assay [4]; 5.31 mm in assay [5]. The figures for the inhibition of growth at 200 µg/mL in assay [6], in assay [7] and in assay [8] were 65%, 24% and 40%, respectively.

`CCn1cc(C(=O)O)c(=O)c2cc(F)c(N3CCN(C(=O)COc4ccccc4C)CC3)cc21`: the zone of inhibition at 50 µg/mL in assay [1] was found to be 14.2 mm; in assay [2], 10.7 mm; in assay [3], 13.4 mm; in assay [4], 15.3 mm; in assay [5], 6.22 mm. Further, the inhibition of growth at 200 µg/mL in assay [6] was 34%; in assay [7] it was 20%; in assay [8], 19%.

Regarding `CCn1cc(C(=O)O)c(=O)c2cc(F)c(N3CCN(C(=O)c4ccccc4)CC3)cc21`, the zone of inhibition at 50 µg/mL in assay [1] was 22.7 mm; in assay [2] it was 15.8 mm; in assay [3] it was 17.9 mm; in assay [4], 20.7 mm; in assay [5] it was 5.92 mm. In addition, the inhibition of growth at 200 µg/mL in assay [6] stood at 25%; in assay [7] it was 23%; in assay [8], 42%.

`COC(=O)Nc1nc2ccccc2[nH]1` [CARBENDAZIM]: the inhibition of growth at 200 µg/mL in assay [6] came out at 100%; in assay [7] it was 100%; in assay [8] it was 95%.

Consider `CN[C@@H]1[C@H](O[C@H]2[C@H](O[C@H]3[C@H](O)[C@@H](O)[C@H](N=C(N)N)[C@@H](O)[C@@H]3N=C(N)N)O[C@@H](C)[C@]2(O)C=O)O[C@@H](CO)[C@H](O)[C@H]1O` [STREPTOMYCIN], for which the zone of inhibition at 50 µg/mL in assay [1] worked out at 0.81 mm; in assay [2], 0.2 mm; in assay [3], 0.5 mm; in assay [4] it was 25 mm; in assay [5] it was 17.3 mm.
